ChEMBL document CHEMBL1667863, “Amino-benzosuberone: a novel warhead for selective inhibition of human aminopeptidase-N/CD13” (Bioorg Med Chem, 2011)
pIC50, pKi: −log10 of the molar value. Structures can show the parent of a compound that is named as a salt. Calls of active or inactive are those of the source. No cut-off for these calls is given here.

Assays:
[1] = Inhibition of Aeromonas proteolytica aminopeptidase by Dixon plot analysis; design: species or system Vibrio proteolyticus
Outline: (§1)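 Compounds tested as racemates; IC50 obtained from Dixon plots, with substrate set at the Km of each enzyme.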

[2] = biological target: T1, Cytosol aminopeptidase (Bos taurus, UniProt P00727); test: Inhibition of bovine lens cytosolic leucine aminopeptidase by Dixon plot analysis; design: species or system Lens of camera-type eye; outline: as §1
T1 sequence (P00727 whole entry): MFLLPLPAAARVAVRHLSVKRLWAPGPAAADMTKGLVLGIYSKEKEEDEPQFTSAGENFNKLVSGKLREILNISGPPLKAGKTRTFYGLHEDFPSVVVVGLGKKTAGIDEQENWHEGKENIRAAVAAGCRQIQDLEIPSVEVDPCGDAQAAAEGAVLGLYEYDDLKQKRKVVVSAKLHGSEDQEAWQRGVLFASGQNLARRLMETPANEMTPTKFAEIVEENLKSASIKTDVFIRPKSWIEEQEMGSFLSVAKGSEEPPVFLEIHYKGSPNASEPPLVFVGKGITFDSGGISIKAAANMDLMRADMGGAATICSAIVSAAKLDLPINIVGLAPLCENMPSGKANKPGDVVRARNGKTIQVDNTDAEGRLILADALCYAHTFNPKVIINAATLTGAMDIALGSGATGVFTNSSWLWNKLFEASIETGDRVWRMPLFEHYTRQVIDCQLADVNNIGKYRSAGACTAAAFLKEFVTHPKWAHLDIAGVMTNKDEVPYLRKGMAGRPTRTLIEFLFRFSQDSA

[3] = biological target: Aminopeptidase N (Homo sapiens, UniProt P15144); test: Inhibition of human aminopeptidase N by Dixon plot analysis
Aminopeptidase N, sequence (P15144 whole entry): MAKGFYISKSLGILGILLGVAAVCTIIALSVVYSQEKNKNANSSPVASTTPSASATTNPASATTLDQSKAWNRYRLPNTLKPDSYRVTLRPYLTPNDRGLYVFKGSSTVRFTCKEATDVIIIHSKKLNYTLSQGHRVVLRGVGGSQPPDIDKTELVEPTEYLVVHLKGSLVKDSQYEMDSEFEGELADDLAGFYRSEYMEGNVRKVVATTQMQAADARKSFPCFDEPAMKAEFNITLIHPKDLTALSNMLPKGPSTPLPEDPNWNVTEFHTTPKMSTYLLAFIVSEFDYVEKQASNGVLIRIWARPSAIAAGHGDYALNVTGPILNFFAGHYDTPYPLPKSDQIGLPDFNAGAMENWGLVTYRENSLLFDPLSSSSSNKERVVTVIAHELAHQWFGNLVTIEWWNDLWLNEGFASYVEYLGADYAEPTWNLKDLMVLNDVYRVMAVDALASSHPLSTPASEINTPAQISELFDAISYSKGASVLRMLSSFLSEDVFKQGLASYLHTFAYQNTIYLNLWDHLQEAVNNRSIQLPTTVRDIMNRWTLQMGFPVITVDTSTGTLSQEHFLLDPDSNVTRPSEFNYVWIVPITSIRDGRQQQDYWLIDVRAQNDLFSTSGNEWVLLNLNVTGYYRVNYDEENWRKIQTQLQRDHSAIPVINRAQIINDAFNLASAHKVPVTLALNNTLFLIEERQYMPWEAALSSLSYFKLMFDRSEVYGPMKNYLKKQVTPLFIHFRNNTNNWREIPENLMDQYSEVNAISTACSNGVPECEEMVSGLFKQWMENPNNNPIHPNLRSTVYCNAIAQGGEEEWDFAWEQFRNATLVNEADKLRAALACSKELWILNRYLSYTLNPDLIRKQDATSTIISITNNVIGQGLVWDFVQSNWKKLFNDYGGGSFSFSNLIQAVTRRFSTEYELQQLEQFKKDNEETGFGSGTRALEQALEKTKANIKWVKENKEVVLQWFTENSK

[4] = Chemical stability of the compound; assay type: physicochemical
[5] = biological target: T2, Leukotriene A-4 hydrolase (Homo sapiens, UniProt P09960); test: Inhibition of aminopeptidase activity of human leukotriene A4 hydrolase by Dixon plot analysis; outline: as §1
T2 sequence (P09960 whole entry): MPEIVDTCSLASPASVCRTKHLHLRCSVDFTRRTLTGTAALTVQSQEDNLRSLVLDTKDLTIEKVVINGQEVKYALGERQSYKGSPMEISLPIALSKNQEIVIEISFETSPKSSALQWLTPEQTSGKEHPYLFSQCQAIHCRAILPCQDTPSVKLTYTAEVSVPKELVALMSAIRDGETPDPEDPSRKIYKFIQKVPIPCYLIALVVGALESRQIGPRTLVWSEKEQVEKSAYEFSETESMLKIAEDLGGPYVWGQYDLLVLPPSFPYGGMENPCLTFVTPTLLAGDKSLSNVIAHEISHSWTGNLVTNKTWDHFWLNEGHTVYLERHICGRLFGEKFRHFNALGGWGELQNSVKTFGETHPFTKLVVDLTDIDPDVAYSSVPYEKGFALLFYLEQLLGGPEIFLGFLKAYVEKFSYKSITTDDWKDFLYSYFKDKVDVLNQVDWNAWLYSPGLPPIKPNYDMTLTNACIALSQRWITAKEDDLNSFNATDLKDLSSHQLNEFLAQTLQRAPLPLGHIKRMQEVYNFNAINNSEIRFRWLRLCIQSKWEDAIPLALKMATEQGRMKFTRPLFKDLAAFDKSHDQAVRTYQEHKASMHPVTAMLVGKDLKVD

[6] = biological target: T3, Aminopeptidase N (Sus scrofa) (UniProt P15145); test: Inhibition of porcine kidney aminopeptidase N at 2 uM after 8 hrs
T3 sequence (whole entry): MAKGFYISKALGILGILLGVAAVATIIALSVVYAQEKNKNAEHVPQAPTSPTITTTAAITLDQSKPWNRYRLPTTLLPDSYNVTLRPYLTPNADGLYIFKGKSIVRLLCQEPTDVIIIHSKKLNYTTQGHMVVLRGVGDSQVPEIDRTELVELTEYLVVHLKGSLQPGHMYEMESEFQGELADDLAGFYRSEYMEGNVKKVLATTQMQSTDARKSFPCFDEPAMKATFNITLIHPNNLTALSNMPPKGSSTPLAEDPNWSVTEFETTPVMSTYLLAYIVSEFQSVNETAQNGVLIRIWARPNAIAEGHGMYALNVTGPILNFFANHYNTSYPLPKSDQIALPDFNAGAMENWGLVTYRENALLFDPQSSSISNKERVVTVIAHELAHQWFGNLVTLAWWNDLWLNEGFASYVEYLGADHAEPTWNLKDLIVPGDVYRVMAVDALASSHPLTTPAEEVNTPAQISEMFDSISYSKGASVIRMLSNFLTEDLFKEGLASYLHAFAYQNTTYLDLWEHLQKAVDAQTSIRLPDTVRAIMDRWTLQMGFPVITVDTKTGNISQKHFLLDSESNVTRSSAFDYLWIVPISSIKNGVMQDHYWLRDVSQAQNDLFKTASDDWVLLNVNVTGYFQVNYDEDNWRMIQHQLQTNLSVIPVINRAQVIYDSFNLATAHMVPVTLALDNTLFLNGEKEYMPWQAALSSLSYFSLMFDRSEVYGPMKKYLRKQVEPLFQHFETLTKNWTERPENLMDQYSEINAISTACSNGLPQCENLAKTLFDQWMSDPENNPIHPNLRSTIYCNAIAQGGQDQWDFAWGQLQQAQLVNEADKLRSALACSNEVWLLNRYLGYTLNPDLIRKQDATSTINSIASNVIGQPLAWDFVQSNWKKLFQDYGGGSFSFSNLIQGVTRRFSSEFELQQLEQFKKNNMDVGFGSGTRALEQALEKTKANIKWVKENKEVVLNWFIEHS
Outline: (§2)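 Porcine kidney APN (3 milliunits, added to start the reaction) in 20 mM Tris-HCl pH 7.5 at 25 °C; substrate leucine-para-nitroanilide 0.2 mM; para-nitroaniline release followed at 405 nm for up to 10 h; inhibitor at 2 µM; velocities compared with a no-inhibitor control.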

[7] = biological target: T3, Aminopeptidase N (Sus scrofa); test: Inhibition of porcine kidney aminopeptidase N at 2 uM after 1 hr; outline: as §2

Compound | pIC50 [1] | pIC50 [2] | pIC50 [3] | pIC50 [5] | inhibition [7] [%] | Stability [4] | inhibition [6] | pKi [3]
CC(C)C[C@H](NC(=O)[C@@H](O)[C@H](N)Cc1ccccc1)C(=O)O [UBENIMEX] | 8.80 | – | – | – | – | – | – | –
NC1CCCCCC1=O (configuration not stated) [2-AMINOCYCLOHEPTANONE HYDROCHLORIDE] | 3.46 | < 4.00 | 3.51 | – | – | – | – | –
Cl.NC1CCc2ccccc2CC1=O (configuration not stated) | 3.05 | < 3.00 | – | < 3.00 | – | Stable | 60% | 6.00
NC1Cc2ccccc2CCC1=O (configuration not stated) | < 3.00 | < 3.00 | < 3.00 | < 3.00 | – | – | – | –

Second part, led by results:

pIC50 [1] | pIC50 [2] | pIC50 [3] | pIC50 [5] | inhibition [7] [%] | Compound | Stability [4] | inhibition [6] | pKi [3]
4.82 | < 3.00 | 3.96 | < 3.00 | – | NC1CCc2ccccc2C/C1=N/O (configuration not stated) | – | – | –
< 3.00 | < 3.00 | – | – | – | N[C@H]1CCc2ccccc2C[C@H]1O (relative stereo) | – | – | –
3.89 | – | – | < 3.00 | 60 | NC1Cc2ccccc2CC1=O (configuration not stated) | – | inactive | –
3.82 | < 3.00 | – | < 3.00 | – | NC1C(=O)Cc2ccccc21 (configuration not stated) | – | – | –
